DENV2 CPE rescue: inhibitors of DENV2 cytopathic effect | CPE inhibition, % at 9.99 µM | DENV2-infected cells, cytopathic effect rescue, plate reader | 350,000 compounds, 1.7% hits | AID 651640; in the data active means CPE inhibition above about 20%, passing the limit was not always enough; tested in BHK-21 cells;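 further: 0% = median of neutral control wells and 100% = median of positive control wells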
Xi reactivation: activators of X-chromosome reactivation in mouse fibroblasts; activation, % at 7.58 µM; 360,000 compounds, 0.055% hits; XiGFP mouse fibroblasts, % GFP-positive cells imaging, 3 d; cells co-treated with 5-aza-dC sensitizer; scaled so ellipticine positive control = 100%;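 active means mean normalized replicate activation at least 10% and every replicate at or above 10%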;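 further: 0% = median of on-plate neutral control wells and 100% = ellipticine 6 µM median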
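System: 68-5-11 XiGFP fibroblast line | Buffer or medium: DMEM containing 5-aza-dC | Compound: Single point | Times: Compounds 3 days, fix/stain 15 min at room temperature | Benchmarks: Positive control ellipticine, 6 µM final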
Casp6 inh: inhibitors of human caspase-6. P55212. AID 686996. 350,000 compounds, 0.53% hits. purified caspase-6, Z-VEID-R110 cleavage fluorescence. inhibition, % at 12.5 µM;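 active means mean inhibition across replicates at least about 35%, with every replicate also reaching that limit, limit read from the data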;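 further: 0% = median of neutral control wells and 100% = no fluorescence left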
Target sequence (P55212 24-179 limits assumed): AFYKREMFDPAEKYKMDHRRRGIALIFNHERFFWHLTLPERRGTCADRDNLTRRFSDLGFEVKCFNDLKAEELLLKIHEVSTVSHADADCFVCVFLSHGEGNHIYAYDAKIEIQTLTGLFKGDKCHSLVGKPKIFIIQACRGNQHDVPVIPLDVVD
Target sequence (P55212 194-293 limits assumed): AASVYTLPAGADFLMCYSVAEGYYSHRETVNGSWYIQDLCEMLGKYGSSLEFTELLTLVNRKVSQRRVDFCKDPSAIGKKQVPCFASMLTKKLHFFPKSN
FN deposit inh: fibronectin deposition inhibition; AH1F fibroblasts, Alexa488-fibronectin deposition fluorescence, overnight; inhibition, % at 12.6 µM; 350,000 compounds, 0.086% hits; AID 743247;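 active means mean inhibition across replicates of 30% or more, regardless of how many single replicates reach that level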;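 further: positive control wells lacked labelled fibronectin entirely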
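Assay system: AH1F fibroblasts assembling fluorescent fibronectin matrix; Amount: 10000 AH1F cells per well; Buffer or medium: DMEM, 2% serum; Probe or stimulus: Alexa488-fibronectin, 24 nM final in well; Doses: single compound dose, delivered by pin transfer; Incubation: 1 h adhesion, overnight exposure; Measured by: fluorescence 485/525 nm; Read-out: fibronectin deposition inhibition.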
An asterisk follows results filed as active; . = no result shown. An excerpt weighted towards active compounds, which were near 2% of everything screened.

SMILES	DENV2 CPE rescue	Xi reactivation	Casp6 inh	FN deposit inh
COC(=O)[C@@]1(CCS(=O)(=O)c2ccccc2)N=C(c2ccc(OCCCO)cc2)O[C@H]1c1ccccc1CN=[N+]=[N-]	21.6*	.	1.9	.
CO[C@@H]1CN(C)C(=O)c2ccc(NC(=O)C3CC3)cc2OC[C@@H](C)N(C(=O)Cc2ccccn2)C[C@H]1C	-2.8	-0.5	38.7*	-10.2
COCC#Cc1ccc([C@H]2[C@H]3CN(S(=O)(=O)c4cccc(OC)c4)CCCCN3[C@H]2CO)cc1	22.5*	0.1	-0.3	.
COCC#Cc1ccc2c(c1)O[C@@H](CN(C)Cc1ccncc1)[C@@H](C)CN([C@@H](C)CO)S2(=O)=O	22.1*	-1.1	1.8	13.9
C[C@@H]1CN([C@@H](C)CO)S(=O)(=O)c2ccc(C#CCN(C)C)cc2O[C@@H]1CN(C)Cc1ccccc1F	44.7*	-0.2	2.2	.
C/C=C/c1ccc([C@@H]2[C@@H](CO)N3C(=O)CN(Cc4ccccc4)C[C@H]23)cc1	25.2*	0.2	3.5	.
COCC#Cc1ccc2c(c1)O[C@@H](CN(C)Cc1ccncc1)[C@@H](C)CN([C@H](C)CO)S2(=O)=O	-7.2	-1.0	-0.5	3.2
C[C@@H]1CN([C@@H](C)CO)C(=O)Cc2cc(NS(=O)(=O)c3ccccc3)ccc2O[C@H]1CN(C)Cc1ccc(Oc2ccccc2)cc1	-26.3	0.2	1.2	.
C[C@H]1CN([C@@H](C)CO)S(=O)(=O)c2ccc(C#CCN(C)C)cc2O[C@H]1CN(C)Cc1ccccc1	-1.9	1.7	-45.0	.
CCCN1C[C@H](C)[C@@H](OC)CN(C)C(=O)c2cc(NC(=O)c3cnccn3)ccc2OC[C@H]1C	10.5	0.6	.	-4.6
COCC(=O)N(C)C[C@H]1Oc2ncc(C3=CCCC3)cc2C(=O)N([C@@H](C)CO)C[C@@H]1C	-2.5	0.7	.	.
O=C(C[C@H]1C=C[C@@H](NC(=O)c2ccc(F)cc2)[C@@H](CO)O1)NCCc1ccccc1	-3.6	1.4	3.0	-8.1
COc1ccc(C#Cc2ccc([C@H]3[C@H](CO)N4CCCCN(S(=O)(=O)c5ccccc5)C[C@@H]34)cc2)cc1	-30.3	0.6	-0.3	.
COc1ccc(C#Cc2ccc([C@@H]3[C@@H](CO)N4CCCCN(S(=O)(=O)c5ccccc5)C[C@@H]34)cc2)cc1	31.7*	.	27.6	.
C[C@@H]1CN([C@H](C)CO)S(=O)(=O)c2ccc(C#C[C@@H](C)O)cc2O[C@H]1CN(C)Cc1ccccn1	30.5*	-0.5	-0.3	.
C[C@H]1CN(C)C(=O)c2cccc(N)c2O[C@H]1CN(C)C(=O)OC(C)(C)C	.	0.3	.	-0.4
C[C@@H]1CN(C)C(=O)c2cc(N)ccc2O[C@@H]1CN(C)S(C)(=O)=O	.	0.5	.	-3.1
O=C(NCCN1CCOCC1)[C@@]1(CCS(=O)(=O)c2ccccc2)N=C(c2ccc(OCCCO)cc2)O[C@H]1c1ccccc1	-5.6	.	0.5	.
COc1ccc2c3c(n(C)c2c1)[C@@H](CO)N(C(=O)CN(C)C)CC31CN(Cc2cccnc2)C1	.	0.5	.	.
CC(C)CC#Cc1cnc2c(c1)C(=O)N([C@@H](C)CO)C[C@@H](C)[C@@H](CN(C)C(=O)Cc1cccnc1)O2	-0.7	-1.2	-1.3	-6.8
O=C(C[C@@H]1C=C[C@@H](NC(=O)NC2CCCCC2)[C@@H](CO)O1)NCc1ccc(Cl)cc1	4.6	0.3	2.3	.
C/C=C/c1ccc([C@@H]2[C@H]3CN(S(=O)(=O)c4ccccc4)CCCCN3[C@H]2CO)cc1	0.8	0.1	0.5	.
Cc1ccc(S(=O)(=O)Nc2ccc3c(c2)CC(=O)N([C@@H](C)CO)C[C@@H](C)[C@H](CN(C)Cc2ccncc2)O3)cc1	37.4*	0.1	-3.5	.
Cc1ccc(S(=O)(=O)Nc2ccc3c(c2)CC(=O)N([C@@H](C)CO)C[C@H](C)[C@H](CN(C)Cc2ccc(Oc4ccccc4)cc2)O3)cc1	68.7*	-1.1	-2.6	.
CCNC(=O)[C@H]1[C@H](CO)[C@H]2Cn3c(ccc(C4=CCCCC4)c3=O)[C@@H]1N2CCC(F)(F)F	-8.4	0.0	3.9	.
SMILES	DENV2 CPE rescue	Xi reactivation	Casp6 inh	FN deposit inh
C[C@H](O)C#Cc1cnc2c(c1)C(=O)N([C@H](C)CO)C[C@H](C)[C@H](CN(C)CC1CC1)O2	.	-0.8	.	6.4
O=C(C[C@@H]1C[C@H]2c3cc(NC(=O)C4CCOCC4)ccc3O[C@H]2[C@H](CO)O1)NCc1ccc(Oc2ccccc2)cc1	-5.6	0.0	-0.3	.
CO[C@@H]1CN(C)C(=O)c2cc(NC(=O)C3CCOCC3)ccc2OC[C@@H](C)N(C)C[C@@H]1C	35.7*	0.5	0.9	-2.7
C[C@H](CO)N1C[C@H](C)[C@@H](CN(C)Cc2ccccc2F)Oc2cc(C#CCN(C)C)ccc2S1(=O)=O	19.7	-1.3	-4.4	.
C[C@@H]1CN([C@H](C)CO)C(=O)Cc2cc(NS(=O)(=O)c3ccccc3)ccc2O[C@@H]1CN(C)Cc1ccc(Oc2ccccc2)cc1	29.9*	0.6	-0.9	.
O=C(N1CCOCC1)[C@]1(CCS(=O)(=O)c2ccccc2)N=C(c2ccc(OCCCO)cc2)O[C@@H]1c1ccccc1	22.8*	.	3.2	.
C[C@H]1CN(C)C(=O)Cc2cc(NS(C)(=O)=O)ccc2O[C@H]1CN(C)C	.	0.2	.	-4.3
CO[C@H]1CN(C)C(=O)c2ccc(NC(=O)C3CC3)cc2OC[C@@H](C)N(C(=O)Cc2ccccn2)C[C@@H]1C	10.1	-0.6	1.3	-6.0
CC(C)CC#Cc1cnc2c(c1)C(=O)N([C@H](C)CO)C[C@@H](C)[C@H](CN(C)C(=O)c1ccc(F)cc1)O2	-11.6	-0.9	-0.4	-15.7
C[C@H]1CN([C@@H](C)CO)C(=O)c2cc(NS(=O)(=O)c3ccccc3)ccc2O[C@H]1CN(C)Cc1ccc(Oc2ccccc2)cc1	34.7*	-1.2	9.4	.
C[C@@H]1CN([C@@H](C)CO)S(=O)(=O)c2ccc(C#CCN(C)C)cc2O[C@H]1CN(C)Cc1ccccc1	23.8*	-2.1	0.3	.
CNC[C@@H]1Oc2ccc(NS(=O)(=O)c3ccc(C)cc3)cc2CC(=O)N([C@H](C)CO)C[C@H]1C	41.6*	0.0	-3.5	.
C[C@H]1CN([C@@H](C)CO)C(=O)c2cc(NS(=O)(=O)c3ccccc3)ccc2O[C@@H]1CN(C)Cc1ccc(Oc2ccccc2)cc1	-7.1	-0.2	2.1	.
COCC(=O)N1C[C@@H](C)[C@@H](OC)CN(C)C(=O)c2ccc(NC(=O)NC(C)C)cc2OC[C@H]1C	11.0	-0.3	-4.3	4.2
C/C=C/c1ccc([C@H]2[C@@H](CO)N3CCCCN(S(=O)(=O)c4ccccc4)C[C@@H]23)cc1	114.6*	0.1	5.1	.
Cc1ccc(S(=O)(=O)Nc2ccc3c(c2)CC(=O)N([C@@H](C)CO)C[C@H](C)[C@H](CN(C)Cc2ccncc2)O3)cc1	4.7	0.0	0.0	.
COc1ccc(C#Cc2ccc([C@H]3[C@@H](CO)N4CCCCN(S(=O)(=O)c5ccccc5)C[C@@H]34)cc2)cc1	81.9*	0.7	1.2	.

Compound activity (PubChem BioAssay)
